Experimental data gathered from unrelated publications.
Effect on: cell growth or viability

For `CCCCC(C(=O)COc1c(F)c(F)cc(F)c1F)n1cc([C@@](C)(NCc2ccc3ncccc3c2)C2CC2)nn1` (stereo partly shown), the IC50 was greater than 10 µM (BESM; 72 h).
`O=C(Nc1ccc2[nH]ncc2c1)c1cccc(NC(=S)Nc2ccc(F)cc2F)c1` has an IC50 of 30.6 µM (KM12; ATP luminescence; 72 h).
For `CC(C)C[C@H](NC(=O)[C@H](Cc1ccccc1)NC(=O)c1cnccn1)B(O)O`, the IC50 was 0.017 µM (NCI-H2110; ATP luminescence).
For `O=C1Nc2ccc(Cl)cc2/C1=N/NC(=O)c1cc2ccccc2[nH]1`, the IC50 was 18 µM (ZR75).
`O=C(Nc1cccc(C(=O)Nc2ccc3[nH]ncc3c2)c1)Nc1ccccc1C(F)(F)F` has an IC50 of 43.7 µM (KM12; ATP luminescence; 72 h).
`CCCCC(C(=O)COc1c(F)c(F)cc(F)c1F)n1cc([C@@](C)(NCc2ccc3ncccc3c2)C2CCC2)nn1` (stereo partly shown) gave an IC50 of greater than 10 µM (BESM; 72 h).
For `C[C@H]1O[C@@H](n2cc(F)c(=O)[nH]c2=O)[C@H](O)[C@@H]1O`, the IC50 was 13.2 µM (Hep3B; CCK-8; 48 h).
`COC(=O)/C=C/C=C/c1ccc2c(c1)OCO2` gave an IC50 of 95.6 µM (COR-L23; SRB).
With `O=C(O)CCCc1ccccc1` the IC50 was greater than 50 µM (PSN1; MTT; 72 h).
`O=C(Nc1ccc2[nH]ncc2c1)c1cccc(NC(=S)Nc2ccc(C(F)(F)F)cc2)c1` has an IC50 of 23.1 µM (KM12; ATP luminescence; 72 h).
For `Cc1[nH]c(/C=C2\C(=O)Nc3ccc(S(=O)(=O)N(C)c4cccc(Cl)c4)cc32)c(C)c1C(=O)N1CCN(C)CC1`, the IC50 was 1.84 µM (Rh41; 72 h).
`O=C(Nc1ccc2[nH]ncc2c1)c1cccc(NC(=S)Nc2cc(C(F)(F)F)cc(C(F)(F)F)c2)c1` has an IC50 of 19.6 µM (KM12; ATP luminescence; 72 h).
For `CCCCC(C(=O)COc1c(F)c(F)cc(F)c1F)n1cc([C@@](C)(NCc2ccc3ncccc3c2)C(C)C)nn1` (stereo partly shown), the IC50 was greater than 10 µM (BESM; 72 h).
`FC(F)(F)c1ccc(C(c2c[nH]c3ccccc23)c2c[nH]c3ccccc23)cc1` gave an IC50 of 17.6 µM (PPC-1; ATP luminescence; 22 h).
The IC50 of `O=C(Nc1ccc(Br)cc1)Nc1cccc(C(=O)Nc2ccc3[nH]ncc3c2)c1` is reported as greater than 50 µM (KM12; ATP luminescence; 72 h).
The IC50 of `COc1cc2nccc(Oc3ccc(NC(=O)C4(C(=O)Nc5ccc(F)cc5)CC4)cc3)c2cc1OC` is reported as 2.4 µM (Rh41; 72 h).
The IC50 of `CCC(C(=O)COc1c(F)c(F)cc(F)c1F)n1cc([C@](C)(CC(C)C)NCc2ccc3ncccc3c2)nn1` (stereo partly shown) is reported as greater than 10 µM (BESM; 72 h).
For `O=C(Nc1ccc2[nH]ncc2c1)c1cccc(NC(=O)c2cc(C(F)(F)F)ccc2F)c1`, the IC50 was 26.8 µM (KM12; ATP luminescence; 72 h).
The IC50 of `CC(C)C(=O)Nc1ccc([N+](=O)[O-])c(C(F)(F)F)c1` is reported as greater than 50 µM (Hep3B; CCK-8; 48 h).
For `O=C1NCCc2[nH]c(-c3ccncc3)cc21`, the IC50 was 0.286 µM (SR).
The IC50 of `O=C(Nc1cccc(C(=O)Nc2ccc3[nH]ncc3c2)c1)Nc1ccccc1Cl` is reported as greater than 50 µM (KM12; ATP luminescence; 72 h).
`CN1C(=O)/C(=N\NC(=O)c2cc3ccccc3[nH]2)c2cc(Br)ccc21` gave an IC50 of 1.01 µM (ZR75).
`O=C(Nc1ccc(C(F)(F)F)cc1)Nc1cccc(C(=O)Nc2ccc3[nH]nc(-c4ccccc4)c3c2)c1` gave an IC50 of greater than 50 µM (KM12; ATP luminescence; 72 h).
`CN1C(=O)/C(=N\NC(=O)c2cc3ccccc3[nH]2)c2cc(F)ccc21` gave an IC50 of 4.31 µM (ZR75).
For `C[C@@H](Oc1cc(-c2cnn(C3CCNCC3)c2)cnc1N)c1c(Cl)ccc(F)c1Cl`, the IC50 was 0.45 µM (Rh41; 72 h).
`CC(=O)O[C@H]1C(=O)[C@@]2(C)[C@H]([C@H](OC(=O)c3ccccc3)[C@]3(O)C[C@H](OC(=O)[C@H](O)[C@@H](NC(=O)c4ccccc4)c4ccccc4)C(C)=C1C3(C)C)[C@]1(OC(C)=O)CO[C@@H]1C[C@@H]2O` has an IC50 of 0.0021 µM (COR-L23; SRB).
`COc1ccc2c(c1)/C(=N/NC(=O)c1cc3ccccc3[nH]1)C(=O)N2` gave an IC50 of 17.9 µM (ZR75).
With `CC(=O)Oc1ccc2c(c1)C(C)=CC(C)(C)N2Cc1ccccc1` the IC50 was 8 µM (Hep3B; MTT; 72 h).
`COc1ccc2c(c1)/C(=N/NC(=O)c1cc3ccccc3[nH]1)C(=O)N2C` gave an IC50 of 1.48 µM (ZR75).
`COc1cc(Nc2nccc(-c3cnn4nc(OC)ccc34)n2)cc(C(F)(F)F)c1` gave an IC50 of 0.63 µM (NCI-H2110; ATP luminescence).
The IC50 of `CCCCC[C@H](O)CC(=O)CCc1ccc(O)c(OC)c1` is reported as 199 µM (COR-L23; SRB).
